Assay results reported in ChEMBL document CHEMBL1154998, “Enantioselective synthesis of (R)-(+)- and (S)-(-)-higenamine and their analogues with effects on platelet aggregation and experimental animal model of disseminated intravascular coagulation” (Bioorg Med Chem Lett, 2008).
Active and inactive are the calls of the source. No cut-off for these calls is given here.

Columns and labels:
[1] = tested on: Rattus norvegicus; assay: Effect on LPS-induced Sprague-Dawley rat disseminated intravascular coagulation model assessed as amelioration of increased fibrin degradation product levels at 10 mg/day or 25 mg/day, po after 2 hrs of fasting for 2 consecutive days; format: functional, organism-based
How it was run: (§1)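 Male Sprague–Dawley rats (230–270 g) dosed orally in distilled water once daily for 2 days. Ketamine anaesthesia 1 h after the second dose, then LPS 20 mg/kg in saline infused into the tail vein for 3 h. Citrated plasma was used for PT, aPTT and fibrinogen, serum for FDP (semi-quantitative kit, dilution method), and serum by analyzer for AST and BUN. Mean ± SEM, ANOVA with Tukey HSD, n = 6–13 per group.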

[2] = tested on: Rattus norvegicus; assay: Effect on LPS-induced Sprague-Dawley rat disseminated intravascular coagulation model assessed as prolongation of activated partial […] time at 10 mg/day or 25 mg/day, po after 2 hrs of fasting for 2 consecutive days; format: functional, organism-based; how it was run: as §1
[3] = tested on: Platelet; assay: Inhibition of U46619-induced platelet aggregation in rat blood; format: functional, cell-based
[4] = tested on: Rattus norvegicus; assay: Effect on Sprague-Dawley rat disseminated intravascular coagulation model assessed as suppression of LPS-induced aspartate aminotransferase levels at 10 mg/day or 25 mg/day, po after 2 hrs of fasting for 2 consecutive days; format: functional, organism-based; how it was run: as §1
[5] = tested on: Platelet; assay: Inhibition of NaAA-induced platelet aggregation in rat blood; format: functional, cell-based
[6] = tested on: Rattus norvegicus; assay: Effect on LPS-induced Sprague-Dawley rat disseminated intravascular coagulation model assessed as amelioration of increased urea nitrogen levels at 10 mg/day or 25 mg/day, po after 2 hrs of fasting for 2 consecutive days; format: functional, organism-based; how it was run: as §1
[7] = tested on: Rattus norvegicus; assay: Effect on LPS-induced Sprague-Dawley rat disseminated intravascular coagulation model assessed as prolongation of prothrombin time at 10 mg/day or 25 mg/day, po after 2 hrs of fasting for 2 consecutive days; format: functional, organism-based; how it was run: as §1
[8] = tested on: Platelet; assay: Inhibition of epinephrine-induced platelet aggregation in rat blood; format: functional, cell-based
[9] = tested on: Rattus norvegicus; assay: Effect on Sprague-Dawley rat disseminated intravascular coagulation model assessed as prevention of LPS-induced decrease in fibrinogen level at 10 mg/day or 25 mg/day, po after 2 hrs of fasting for 2 consecutive days; format: functional, organism-based; how it was run: as §1
[10] = tested on: Platelet; assay: Inhibition of collagen-induced platelet aggregation in rat blood; format: functional, cell-based
How it was run: (§2)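 Rat heart blood in 2.2% citrate, spun at 200g for 10 min to give PRP, adjusted to 400–450 × 10⁶ platelets/ml with saline. PRP pre-incubated 3 min, then sample or vehicle added, with ADP (2–5 × 10⁻⁶ M) or collagen (2–5 × 10⁻⁶ g/ml) added 1 min later. Aggregation read on an aggregometer and the 50% inhibitory concentration determined.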

[11] = tested on: Platelet; assay: Inhibition of ADP-induced platelet aggregation in rat blood; format: functional, cell-based; how it was run: as §2

Oc1ccc(C[C@@H]2NCCc3cc(O)c(O)cc32)cc1 [(-)-HIGENAMINE]
Activity [1]: Active
Activity [2]: Active
IC50 [3]: 25 µM
Activity [4]: Active
IC50 [5]: 9.1 µM
Activity [6]: Active
Activity [7]: Active
IC50 [8]: 1.6 µM
Activity [9]: Active

Oc1cc2c(cc1O)[C@H](Cc1ccc3ccccc3c1)NCC2
Activity [1]: Active
Activity [2]: Active
IC50 [3]: 61 µM
Activity [4]: Active
IC50 [5]: 6.2 µM
Activity [6]: Active
Activity [7]: Active
IC50 [8]: 0.9 µM
Activity [9]: Active

Oc1cc2c(cc1O)[C@@H](Cc1cccc3ccccc13)NCC2
Activity [1]: Active
Activity [2]: Active
IC50 [3]: 20 µM
IC50 [5]: 11 µM
Activity [6]: Active
Activity [7]: Active
IC50 [8]: 2.4 µM

CC(=O)Oc1ccccc1C(=O)O [ASPIRIN]
IC50 [10]: 420 µM
IC50 [3]: 340 µM
IC50 [11]: > 1000 µM
IC50 [5]: 66 µM
IC50 [8]: 53 µM

Oc1cc2c(cc1O)[C@@H](Cc1ccc3ccccc3c1)NCC2
Activity [1]: Active
Activity [2]: Active
IC50 [3]: 49 µM
Activity [4]: Active
IC50 [5]: 7.9 µM
Activity [6]: Active
Activity [7]: Active
IC50 [8]: 15 µM

Oc1cc2c(cc1O)[C@H](Cc1cccc3ccccc13)NCC2
Activity [1]: Active
IC50 [10]: 69 µM
Activity [2]: Active
IC50 [3]: 16 µM
IC50 [11]: 270 µM
IC50 [5]: 5.6 µM
Activity [6]: Active
Activity [7]: Active
IC50 [8]: 0.38 µM

Oc1ccc(C[C@H]2NCCc3cc(O)c(O)cc32)cc1 [(+)-HIGENAMINE]
Activity [1]: Active
Activity [2]: Active
IC50 [3]: 15 µM
IC50 [11]: > 1000 µM
Activity [4]: Active
IC50 [5]: 11 µM
Activity [6]: Active
Activity [7]: Active
IC50 [8]: 14 µM
